Measurements reported in paper PMC6220817 (Chemistry (Weinheim an Der Bergstrasse, Germany), 2018).
Values belong to the molecule of their own block, whether it stands above or below them. Ends that are not written are not given here. TMR‑5‑maleimide = tetramethylrhodamine-5-maleimide

Columns and labels:
[1] = biological target: tubulin; details: Reported value for the binding to tubulin; cited from earlier work
[2] = biological target: tubulin (Sus scrofa, UniProt P02550+P02554); assay: Turbidity measurement of tubulin polymerization; assay type: biochemical, porcine; details: 10 μM compound, 4 μM tubulin, 1 mM GTP; for Stability of treated microtubules on cooling (turbidity): cooled to 4 °C for 15 min; for Turbidity (optical density at 350 nm) / tubulin polymerization: BRB80, 37 °C, 60 min
Sequence of tubulin (Sus scrofa, UniProt P02550+P02554) (P02554 whole entry): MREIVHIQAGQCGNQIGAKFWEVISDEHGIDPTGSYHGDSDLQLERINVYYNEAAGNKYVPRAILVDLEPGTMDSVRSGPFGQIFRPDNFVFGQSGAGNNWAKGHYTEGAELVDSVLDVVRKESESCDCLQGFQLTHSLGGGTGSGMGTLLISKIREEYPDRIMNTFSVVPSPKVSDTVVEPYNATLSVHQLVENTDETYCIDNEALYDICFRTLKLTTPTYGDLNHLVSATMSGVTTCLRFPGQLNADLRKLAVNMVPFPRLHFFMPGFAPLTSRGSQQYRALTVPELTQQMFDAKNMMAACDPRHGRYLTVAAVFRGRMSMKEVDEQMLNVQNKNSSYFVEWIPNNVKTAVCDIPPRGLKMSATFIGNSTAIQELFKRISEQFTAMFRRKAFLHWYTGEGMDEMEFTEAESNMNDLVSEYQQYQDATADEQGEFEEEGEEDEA
Sequence of tubulin (Sus scrofa, UniProt P02550+P02554) (P02550 whole entry): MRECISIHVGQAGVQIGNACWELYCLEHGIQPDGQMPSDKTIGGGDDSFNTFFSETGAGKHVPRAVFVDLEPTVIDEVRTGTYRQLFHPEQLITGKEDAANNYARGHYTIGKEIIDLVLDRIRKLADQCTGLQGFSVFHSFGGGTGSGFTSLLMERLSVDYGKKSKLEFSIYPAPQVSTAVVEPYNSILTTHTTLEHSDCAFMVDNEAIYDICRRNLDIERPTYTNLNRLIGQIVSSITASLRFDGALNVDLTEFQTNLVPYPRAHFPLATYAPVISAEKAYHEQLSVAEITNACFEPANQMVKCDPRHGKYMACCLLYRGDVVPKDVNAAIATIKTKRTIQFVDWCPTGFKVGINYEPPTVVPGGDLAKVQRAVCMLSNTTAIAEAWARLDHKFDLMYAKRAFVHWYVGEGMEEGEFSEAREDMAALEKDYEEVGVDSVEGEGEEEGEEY
How it was run: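 Porcine brain tubulin (4 μM) with 1 mM GTP in BRB80 (80 mM PIPES pH 6.9, 1 mM MgCl2, 1 mM EGTA) at 37 °C. Test compound or taxol at 10 μM, or none. OD350 read by UV/Vis every 1 min for 60 min. Samples then held at 4 °C for 15 min and read again.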

[3] = biological target: tubulin (α‐ and β‐tubulin dimer) (porcine (purified from porcine brain)) (UniProt P02550); assay: equilibrium dialysis
Sequence of tubulin (α‐ and β‐tubulin dimer) (porcine (purified from porcine brain)) (P02550 whole entry, chain 1 of 2): as the sequence (P02550 whole entry) above
Sequence of tubulin (α‐ and β‐tubulin dimer) (porcine (purified from porcine brain)) (P02554 whole entry, chain 2 of 2, further chain): as the sequence (P02554 whole entry) above

Molecule: CC(=O)O[C@H]1C(=O)[C@@]2(C)[C@H]([C@H](OC(=O)c3ccccc3)[C@]3(O)C[C@H](OC(=O)[C@H](O)[C@@H](NC(=O)c4cccc(N(C)C)c4)c4ccccc4)C(C)=C1C3(C)C)[C@]1(OC(C)=O)CO[C@@H]1C[C@@H]2O [Taxol derivative, N‐debenzoyl‐N‐[3‐(dimethylamino)benzoyl]taxol]
Kd [1]: 49 µM

Stability of treated microtubules on cooling (turbidity) [2]: remained stable
Molecule: CC(=O)O[C@H]1C(=O)[C@@]2(C)[C@H]([C@H](OC(=O)c3ccccc3)[C@]3(O)C[C@H](OC(=O)[C@H](O)[C@@H](NC(=O)c4ccccc4)c4ccccc4)C(C)=C1C3(C)C)[C@]1(OC(C)=O)CO[C@@H]1C[C@@H]2O [taxol, reference compound]

Turbidity (optical density at 350 nm) / tubulin polymerization [2]: increases the turbidity | Stability of treated microtubules on cooling (turbidity) [2]: completely depolymerized
Molecule: H-CGGGKKHVPGGGSVQIVYKPVDL-OH [2N]

Turbidity (optical density at 350 nm) / tubulin polymerization [2]: less effective
Molecule: H-KHQPGGGKVQIINKKLDLGGGC-OH [1C]

Turbidity (optical density at 350 nm) / tubulin polymerization [2]: less effective
Molecule: H-KKHVPGGGSVQIVYKPVDLGGGC-OH [2C]

Turbidity (optical density at 350 nm) / tubulin polymerization [2]: less effective
Molecule: H‐Cys(Trt)‐Gly‐Gly‐Gly‐Lys(Boc)‐His(Trt)‐Gln(Trt)‐Pro‐Gly‐Gly‐Gly‐Lys(Boc)‐Val‐Gln(Trt)‐Ile‐Ile‐Asn(Trt)‐Lys(Boc)‐Lys(Boc)‐Leu‐Asp(OtBu)‐Leu‐Alko‐PEG resin [1N]

Kd [3]: 3.4 µM
Molecule: C(TMR‑5‑maleimide)GGGKHQPGGGKVQIINKKLDL [1N‐TMR]

Kd [3]: 16.7 µM
Molecule: KHQPGGGKVQIINKKLDLGGGC(TMR‑5‑maleimide) [1C‐TMR]
